# Results as given in ChEMBL document CHEMBL1124424, “Effects of steroid D-ring modification on suicide inactivation and competitive inhibition of aromatase by analogues of androsta-1,4-diene-3,17-dione” (J Med Chem, 1989).
# Key:
# [1] = molecular target: T1, Aromatase (Homo sapiens, UniProt P11511); assay: Competitive inhibition of binding to human placental aromatase Cytochrome P450 19A1
# T1 sequence (P11511 whole entry): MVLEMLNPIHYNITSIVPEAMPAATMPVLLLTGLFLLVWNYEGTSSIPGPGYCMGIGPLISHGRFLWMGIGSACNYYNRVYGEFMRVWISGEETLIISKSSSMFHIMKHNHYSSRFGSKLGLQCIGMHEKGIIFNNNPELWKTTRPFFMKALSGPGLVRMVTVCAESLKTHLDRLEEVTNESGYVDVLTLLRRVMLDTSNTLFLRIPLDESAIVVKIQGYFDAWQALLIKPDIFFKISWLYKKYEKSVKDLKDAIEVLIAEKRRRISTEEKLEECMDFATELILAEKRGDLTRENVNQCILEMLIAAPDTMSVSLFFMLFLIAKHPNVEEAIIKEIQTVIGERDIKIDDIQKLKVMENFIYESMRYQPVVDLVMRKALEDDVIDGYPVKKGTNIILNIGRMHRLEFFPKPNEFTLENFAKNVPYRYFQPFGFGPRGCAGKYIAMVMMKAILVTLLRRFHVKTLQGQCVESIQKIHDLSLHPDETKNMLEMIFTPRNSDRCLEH
# [2] = molecular target: T1, Aromatase; assay: Ratio of Ki to Km for human placental cytochrome P450 19A1
# Procedure, shortened: (§1)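 Human placental microsomes (stored at -70 °C) in incubation buffer containing 4% by weight propylene glycol. Aromatase assays ran 1–5 min with five androstenedione concentrations (0.05–1.0 μM) and varied inhibitor concentrations. Ki is the average of two determinations at each of two inhibitor concentrations, with average deviation. Androstenedione Km was determined in each experiment, and the Ki/Km ratio was calculated.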
# [3] = molecular target: T1, Aromatase; assay: Inactivation rate (Ki) of human placental Cytochrome P450 19A1
# Procedure, shortened: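 Inhibitor at four concentrations, in duplicate, was preincubated for various times with human placental microsomes and NADPH in buffer with 4% propylene glycol. Tritiated androstenedione was then added and residual aromatase activity assayed over 5 min. Loss was corrected against inhibitor-free controls, and first-order slopes gave k_app. Apparent Ki and k_inact came from a reciprocal k_app vs reciprocal concentration plot, with limiting t1/2 = ln2/k_inact.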
# [4] = molecular target: T1, Aromatase; assay: Competitive inhibition of binding to human placental Cytochrome P450 19A1; procedure, shortened: as §1
# [5] = molecular target: T1, Aromatase; assay: Inactivation rate (Ki) for human placental aromatase Cytochrome P450 19A1
# [6] = Limiting t1/2 is the half life of aromatase inactivation in the presence of saturating concentrations of inhibitor
# Procedure, shortened: (§2)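 Human placental microsomes (stored -70 °C; protein 8.9–16.4 mg/mL, specific activity 34–101 pmol min⁻¹ (mg protein)⁻¹) preincubated with NADPH and four inhibitor concentrations for various times, in buffer with 4% propylene glycol. Tritiated androstenedione then added and remaining aromatase activity assayed 5 min. Duplicates averaged. Activity corrected against inhibitor-free controls. Apparent Ki and kinact from double-reciprocal plot of kapp vs inhibitor concentration. Limiting t1/2 = ln2/kinact.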
# [7] = molecular target: T1, Aromatase; assay: Inactivation rate (Ki) for human placental Cytochrome P450 19A1; procedure, shortened: as §2
SMILES,Ki [1],Ratio [2],Limiting t1/2 [6],also measured
CCC(=O)C1(C)CCC2C(CCC3=CC(=O)C=CC32C)C1 (stereo not drawn),97 µM,1833,,
CC(=O)C1(C)CCC2C(CCC3=CC(=O)C=CC32C)C1 (stereo not drawn),45 µM,670,,
CC(=O)OCC1(C)CCC2C(CCC3=CC(=O)C=CC32C)C1 (stereo not drawn),13 µM,273,,
CC1(C=O)CCC2C(CCC3=CC(=O)C=CC32C)C1 (stereo not drawn),,,,Ki [3]: 3.98 µM
CC1(C(=O)O)CCC2C(CCC3=CC(=O)C=CC32C)C1 (stereo not drawn),893 µM,18651,,
CC1C2CCC3=CC(=O)C=CC3(C)C2CCC1(C)C(=O)O (stereo not drawn),,23234,,Ki [4]: 1200 µM
C[C@]12C=CC(=O)C=C1CC[C@@H]1[C@@H]2CC[C@]2(C)C(=O)OC[C@@H]12,0.41 µM,,6.2 min,Ki [5]: 0.39 µM
COC(=O)C1(C)CCC2C(CCC3=CC(=O)C=CC32C)C1 (stereo not drawn),,1898,,Ki [4]: 130 µM
CC1(CO)CCC2C(CCC3=CC(=O)C=CC32C)C1 (stereo not drawn),,,,Ki [3]: 8.56 µM
CC12CCCC1C1CCC3=CC(=O)C=CC3(C)C1CC2 (stereo not drawn),0.69 µM,8.8,15.2 min,Ki [7]: 1.1 µM
COC(=O)C1(C)CCC2C(CCC3=CC(=O)C=CC32C)C1C (stereo not drawn),103 µM,2600,,
C[C@]12C=CC(=O)C=C1CC[C@@H]1[C@@H]2CC[C@]2(C)C(=O)CC[C@@H]12 [ANDROSTENEDONE],,,12.6 min,
C[C@]12CCC(=O)C[C@@H]1CC[C@@H]1[C@@H]2CC[C@]2(C)[C@@H](O)CC[C@@H]12 [STANOLONE],,10.6,12.9 min,Ki [7]: 1.55 µM; Ki [4]: 0.22 µM
